TCR-CD3 inh: blocks the human TCR-CD3 interaction | 360,000 compounds, 0.37% hits | AID 651800 | inhibition, % at 9.4 µM | TAMRA-labeled TCR probe fluorescence, biochemical; in the data active = inhibition above about 19%;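 also: recombinant mutant TCR 2C K166C tagged with TAMRA read by polarization; 0% = receptor in buffer alone and 100% = receptor with positive control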
HTRA1 inhibitor: HTRA1 (human) protease inhibition; inhibition, % at 5.96 µM; recombinant HTRA1, FP-rhodamine activity-based probe, fluorescence polarization; 340,000 compounds, 0.5% hits; in the data active = inhibition above about 36%;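 also: 0% = enzyme with DMSO and 100% = wells lacking enzyme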
TDP2 inh: blocks human TDP2 phosphodiesterase activity | O95551 | inhibition, % at 12.8 µM | 370,000 compounds, 0.34% hits | recombinant TDP2, T5PNP hydrolysis, p-nitrophenol absorbance 415 nm;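 active = inhibition above the mean of all tested compounds plus 3 SD, set per campaign, cut at about 25% in these data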;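 also: 0% = DMSO with enzyme and 100% = buffer with substrate but no TDP2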
Target sequence (O95551 whole entry, looked up): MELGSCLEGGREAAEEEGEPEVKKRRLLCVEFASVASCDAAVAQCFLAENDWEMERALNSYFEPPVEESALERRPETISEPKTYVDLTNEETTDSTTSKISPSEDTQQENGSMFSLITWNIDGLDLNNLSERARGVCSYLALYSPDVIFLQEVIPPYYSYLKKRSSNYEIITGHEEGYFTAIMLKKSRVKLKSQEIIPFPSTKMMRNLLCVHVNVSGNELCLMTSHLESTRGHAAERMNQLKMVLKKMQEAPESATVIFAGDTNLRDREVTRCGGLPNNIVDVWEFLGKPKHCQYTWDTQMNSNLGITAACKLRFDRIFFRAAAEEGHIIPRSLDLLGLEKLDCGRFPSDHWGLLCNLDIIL
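Read-out basis: percent inhibition. System: recombinant human TDP2. Buffer or medium: Mg2+-containing Tris-HCl buffer, pH 7.5. Repeats: single replicate. Timing: reaction 2 h, 37 °C. Benchmarks: high control without enzyme, low control DMSO plus TDP2. Probe or stimulus: 5 mM T5PNP. Doses: 12.8 µM only. Measured by: epi absorbance of p-nitrophenol freed from T5PNP by hydrolysis.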
PAD4 inh: PAD4 (human) enzyme inhibition; recombinant PAD4, RCA probe fluorescence polarization; 330,000 compounds, 0.41% hits; Q9UM07; inhibition, % at 6.36 µM; AID 485272;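 active = percent inhibition above a cutoff equal to the mean of all tested compounds plus 3 SD, cut at about 15% in these data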;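 also: 0% = PAD4 with RCA probe and DMSO and 100% = probe without PAD4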
SIAE primary: blocks human sialic acid acetylesterase | inhibition, % at 9.66 µM | SIAE FP-Rh probe binding, fluorescence polarization | 370,000 compounds, 0.69% hits | Q9HAT2;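 active = inhibition above a cutoff: mean of compounds within the control limits plus 3 SD of those, cut at about 17% in these data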;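 also: 0% = plate median of compound wells and 100% = probe without SIAE protein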
mABHD4 FP: inhibitors of mouse ABHD4; Q8VD66; purified mABHD4, FP-Rh probe fluorescence polarization; inhibition, % at 8.92 µM; 370,000 compounds, 0.54% hits;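 active = inhibition exceeding the mean over every tested compound plus 3 SD, cut at about 30% in these data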;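 also: 0% = plate median of compound wells and 100% = S159A mutant with DMSO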
Target sequence (Q8VD66 whole entry, looked up): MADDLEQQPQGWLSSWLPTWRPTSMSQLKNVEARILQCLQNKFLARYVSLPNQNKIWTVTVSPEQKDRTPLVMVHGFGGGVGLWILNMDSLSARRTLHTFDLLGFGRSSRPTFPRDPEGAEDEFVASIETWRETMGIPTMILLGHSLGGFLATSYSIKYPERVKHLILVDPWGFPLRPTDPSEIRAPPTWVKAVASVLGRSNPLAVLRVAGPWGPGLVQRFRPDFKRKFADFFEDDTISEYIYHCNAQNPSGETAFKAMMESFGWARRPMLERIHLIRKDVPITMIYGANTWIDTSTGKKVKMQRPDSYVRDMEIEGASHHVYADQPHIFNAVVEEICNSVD
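Test system: mouse ABHD4 enzyme, wild type. Reagent: FP-Rh fluorescent activity-based probe, added after compound pre-incubation. Timing: pre-incubation 45 min, probe exposure 60 min, at 25 °C. Technique: FP readout, ex 525 nm / em 598 nm. Benchmarks: high control S159A mutant with DMSO, low control median of compound wells.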
SIAE confirm: confirmation of human SIAE inhibitors; shares compounds with SIAE primary; SIAE FP-Rh activity-based probe, fluorescence polarization; AID 1117263; 2,300 compounds, 13% hits; inhibition, % at 9.66 µM;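 active = mean inhibition of the replicates above the hit cutoff set in the primary screen, cut at about 17% in these data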;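 also: 0% = SIAE with DMSO and probe and 100% = probe without SIAE; inhibitors lower polarization as more probe stays unbound to SIAE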
Starred values were filed as active, the others as inactive; · = no result shown; ! = not confirmed by another sample. An excerpt weighted towards active compounds, which were near 2% of everything screened.

SMILES	TCR-CD3 inh	HTRA1 inhibitor	TDP2 inh	PAD4 inh	SIAE primary	mABHD4 FP	SIAE confirm
Cc1ccc(C2CCC3(CCC(=O)N3CCOC(=O)Nc3ccc(F)cc3)CC2)cc1 (centres undefined)	·	·	-6.2	·	18.5*!	-16.4	-12.0
O=C(Nc1ccccc1)c1cc(Cl)nc2ccccc12	-3.8	-12.6	1.2	-2.4	-3.3	2.6	·
CCc1nc2ccc(C(=O)NCCc3ccccn3)cn2c1N(C)Cc1ccc(N(C)C)cc1	-2.4	·	2.5	·	23.4*	3.1	3.5
COc1cccc(CNC(=O)c2cccc(NC(=O)C3=C(C)OCCS3)c2)c1	-8.5	-3.8	-4.6	-1.5	20.7*	-10.6	-4.0
CCN1C(=O)[C@@H]2[C@@H](c3ccc(-c4cccc(Cl)c4)c(OC)c3)N3CCCC[C@@]3(C(=O)OC)[C@@H]2C1=O	-2.5	-22.0	-19.7	3.0	-9.2	-6.7	·
COC(=O)[C@]12C[C@H](CC(=O)NCCCN3CCCC3=O)C(=O)N(CCC3=CCCCC3)C1=C[C@H](C(C)C)O[C@@H]2C1CC1	·	·	1.4	·	0.9	-1.6	·
COC(=O)[C@@]1(Cc2ccc(F)cc2)[C@H]2c3cc(C(=O)N(C)C)n(Cc4ccc(S(C)(=O)=O)cc4)c3C[C@H]2CN1C(=O)c1ccccc1	6.2	·	5.8	·	1.3	-1.7	·
CCc1cccc(C)c1NC(=O)COC(=O)c1cc([N+](=O)[O-])ccc1N1CCOCC1	0.9	3.8	-0.1	5.1	18.8*	4.6	0.2
O=C1c2ccccc2C(c2nnnn2-c2ccc3c(c2)OCCO3)N1Cc1cccnc1 (centres undefined)	1.6	·	4.2	·	24.8*	3.0	0.2
CC(=O)Nc1ccc(C23CC4CC(CC(C4)C2)C3)cc1	-5.3	-24.8	-2.9	-7.2	-2.2	-14.1	·
Cc1ccc(-n2ccnc(SCC(=O)NC3CCCC3)c2=O)cc1F	8.4	4.3	11.2	-1.0	-0.1	2.7	·
COc1ccc(-c2cc(NC(=O)Cc3c(C)[nH]c4ccccc34)ccc2Nc2cccnc2)cc1OC	0.3	·	-2.5	·	17.4*	4.9	6.5
CCOC(=O)CN(C(=O)CSc1nnc2c(n1)[nH]c1ccccc12)c1ccccc1	-9.0	-3.3	-2.8	-1.1	23.0*	-9.7	-37.2
CCOC(=O)C1=CCN(S(=O)(=O)c2ccccc2C)C1c1cccc(F)c1 (centres undefined)	4.8	·	-10.7	·	-5.0	-10.0	·
Cc1nc(-c2ccc(F)cc2)c(CC(=O)N2CCN(S(=O)(=O)c3cccc(F)c3)CC2)s1	-1.0	-1.1	-5.0	2.0	-2.6	-0.9	·
C=CCc1cccc(CNc2nc3ccccc3n2CCC)c1O	-3.2	-2.2	-9.8	3.4	19.4*	-4.3	11.0
N#CC(c1nc2ccccc2nc1OCCO)S(=O)(=O)c1ccccc1 (centres undefined)	1.7	-2.3	-7.7	0.5	5.9	2.9	·
COc1ccc(-c2nc(-c3ccc4c(c3)OCO4)[nH]c2-c2ccc(OC)cc2)cc1	3.7	6.8	5.6	4.0	19.2*	12.9	0.5
CCOC(=O)C1=CC[C@H]2c3c(c4ccc(OC)cc4n3C)C(=O)C1N2S(=O)(=O)c1ccc(C)cc1	2.9	-7.5	-6.8	-6.3	-9.9	-5.8	·
CCCCNC(=O)c1ccc(Cc2cn(C)c3ccccc23)nc1	-5.7	·	0.6	·	7.6	2.9	·
O=C(NNC(=S)NC(=O)c1ccccc1[N+](=O)[O-])c1ccccc1O	18.1	·	-8.7	-2.2	-0.4	19.5	·
CN(C)S(=O)(=O)c1ccc(C(=O)N2CCN(S(=O)(=O)c3ccc4c(c3)OCCO4)CC2)cc1	4.0	11.2	0.6	·	19.8*	-1.1	1.2
CCOC(=O)CSc1nc(-c2ccccc2)cc(C(F)(F)F)n1	-3.8	-15.0	-0.7	0.3	0.7	-5.6	·
CC(Sc1nnc(NC2CCCCC2)s1)C(=O)Nc1ccc2c(c1)C(=O)c1ccccc1C2=O (centres undefined)	-3.8	10.4	-4.1	-5.9	23.6*	10.5	-24.8
CSCCC(NC(=O)COc1ccccc1)C(=O)N1CCN(c2ccccc2O)CC1 (centres undefined)	-3.7	-1.8	4.1	-2.3	17.8*	2.4	6.6
SMILES	TCR-CD3 inh	HTRA1 inhibitor	TDP2 inh	PAD4 inh	SIAE primary	mABHD4 FP	SIAE confirm
CC(=O)NCCc1nc2cc(NC(=O)COc3cccc(C)c3)ccc2n1C	6.8	2.0	2.5	1.7	0.6	7.3	·
CCOc1cccc(CNn2cnnc2)c1OCc1ccccc1Cl	7.9	-1.6	1.2	2.4	3.2	-0.9	·
Fc1ccc(C2Nc3cccc4cccc(c34)N2)cc1	1.0	11.8	5.1	-2.0	19.4*	9.0	10.1
CC(OC(=O)C1=COCCO1)C(=O)NC1CCCC(C)C1C (centres undefined)	1.6	2.9	-10.1	·	1.5	7.5	·
CN(C)S(=O)(=O)c1ccc(SCC(=O)N2CC(=O)Nc3ccccc32)nc1	-4.2	7.3	3.5	-2.3	17.4*	2.1	-3.5
CCOCCOc1cc(NCc2ccccc2)c2ncn(C(C)C)c2c1	0.7	2.7	21.8	·	3.8	26.6	·
CCn1c(SCC(=O)c2ccc(-c3ccccc3)cc2)nnc1-c1ccccc1OC	·	·	-5.8	·	-3.5	-19.2	·
COc1ccc(S(=O)(=O)N2CCCCCC2)cc1C(=O)N1CCN(c2ccccc2O)CC1	1.2	-2.4	-4.0	-2.7	19.5*	8.0	3.3
CCCNC(=O)C1(C)CCN1C(=O)Cc1ccc(C(C)C)cc1 (centres undefined)	-0.7	·	-6.4	·	1.7	4.0	·
CCCn1c(Nc2ccccc2C)nc2ccccc21	-6.1	-3.8	-2.1	-2.6	37.5*	4.0	-2.7
COc1ccc(Nc2ccc(S(=O)(=O)N3CCCCC3)cc2[N+](=O)[O-])cc1Cl	3.7	6.0	1.9	3.9	24.7*	13.8	-1.0
Cc1ccc(C)c(C(=O)CN2Cc3ccccc3C2=O)c1	0.3	0.8	13.5	2.0	22.6*	1.0	-4.3
Cc1cccc(/C(N)=N/OC(=O)c2ccc(F)cc2)c1	-2.7	2.3	-7.5	-1.9	20.5*	2.9	-1.0
COc1cccc(OC)c1C(=O)NCCc1ccccc1	1.0	-3.3	-16.4	4.4	-3.0	-7.3	·
COc1cccc(Nc2nc3ccc(OC)cc3s2)c1	-3.9	9.4	15.4	5.3	19.7*	7.2	3.0
CC1=CCC(C(=O)O)C(C(=O)NC2CCCCC2)C1 (centres undefined)	3.2	8.2	2.8	2.5	22.0*	3.5	2.1
COC(=O)C1CCN(C(=O)CN2CCC(C(=O)c3ccc(C)cc3)CC2)CC1	·	·	6.0	·	1.6	9.4	·
COC1=C(Br)C(=O)c2ncccc2C1=O	2.6	18.1	94.2*	·	22.1*	10.8	-1.0

Screening results from PubChem BioAssay.
